Dynein cargo inh – dynein cargo transport inhibition; AID 1381; z-score, hits read low; 3617.4 mouse cells, GR-EGFP nuclear translocation imaging; test concentration mostly 20 µM; stimulated with dexamethasone, 1 µM; hits give low values; 0.47% of 220,000 active;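 active means plate z-score of nuclear minus cytoplasmic receptor signal below a set negative limit, without overly bright fluorescence or cell loss, cut at about -3.5 in these data, passing the limit was not always enough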;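 further: z-score of nuclear minus cytoplasmic ring GR-EGFP intensity difference per well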
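Also added – dexamethasone, 1.0 µM final · Buffer or medium – tet-free, stripped-serum medium · Schedule – induction 48 h, compound 1 h, agonist 30 min · Detection – formaldehyde fixation, Hoechst nuclear stain, 10x automated fluorescence imaging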
L major viab – Leishmania major promastigote growth inhibition; Leishmania major promastigotes, resazurin fluorescence viability; inhibition, % at 10 µM; 9% of 200,000 active; in the data active means inhibition above about 50%;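 further: promastigotes grown with compound for 44 hours at 28 °C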
MT stabilize HCS – stabilizes microtubules in HeLa cells | HeLa tubulin immunostaining HCS, 24 h; share of cells brighter than vehicle mean+2SD | % tubulin-high responders, % at 10 µM | 0.83% of 200,000 active | AID 2205;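 active means plate Z-score above 3 for both tubulin-high and condensed-nucleus cell shares, with cell loss under 80%, at 10 µM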;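 further: anti alpha tubulin signal scored within the nucleus-defined area of each cell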
HSV replic up – HSV replication enhancement; HSV replication augmentation in cells, fold increase; maximum fold increase; 0.005% of 220,000 active; AID 1956; in the data active means maximum fold increase above about 1.5; tested in PC3 cells
bCat nuc transl – modulators of beta-catenin nuclear translocation. HeLa beta-catenin nuclear translocation, immunofluorescence imaging. nuclear translocation activity, % at 5 µM. 0.3% of 190,000 active;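 active means nuclear translocation activity above 50% at 5 µM, with a well cell count of 50 or more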;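 further: per-cell ratio of nuclear to cytoplasmic median beta-catenin stain intensity; plate controls were DMSO negative control for no effect and GSK-3 inhibitor IX positive control for full effect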
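System: HeLa cells, endogenous beta-catenin; compound dosing: 5 µM primary single dose, 0.1% DMSO, 0.02–20 µM confirmation series; incubation: 24 h compound exposure at 37°C, 5% CO2; signal: beta-catenin immunofluorescence imaging with DAPI; evaluation: % activation, nuclear-to-cytoplasmic median beta-catenin signal ratio per cell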
* = called active by the depositor; i = inactive; x = not tested or not shown. In the library only some 8.9% were active in any assay of this set; here they are far more common.

SMILES | Dynein cargo inh | L major viab | MT stabilize HCS | HSV replic up | bCat nuc transl
Cn1cc(C(=O)c2ccc(Cl)cc2Cl)cc1C(=O)N/N=C(\N)COc1ccc(Cl)cc1Cl | -0.804 | 100.0* | 0.3 | x | 9.0
CC(C)CC(=O)OCC(=O)Nc1ccccc1Sc1ccccc1 | -0.234 | -6.0 | 4.7 | i | x
Cc1ccc(N2C(=O)c3cccc4c(N5CCN(C)CC5)ccc(c34)C2=O)c2cccnc12 | -0.0384 | 3.7 | 10.5 | x | 0.0
O=C(CSc1nnc(-c2ccccc2)n1Cc1ccccc1)N1CCOCC1 | -0.62 | -1.3 | 5.3 | i | -3.9
Cc1ccc2cc3cc(C(=O)NCCCN4CCc5ccccc5C4)oc3nc2c1 | -1.49 | 97.3* | 5.0 | i | -2.3
Oc1nc(Nc2ccc(F)cc2)sc1/C=C1\C=Nc2ccccc21 | 0.415 | x | x | i | 1.9
Cc1ccc(-c2cc(C(F)(F)F)n3ncc(C(=O)N4CCCc5ccccc54)c3n2)cc1 | -1.14 | -5.3 | 4.3 | i | -1.5
Cc1ccc(-c2nc3cc(NC(=O)C(C)C)ccc3o2)cc1 | -0.118 | 3.8 | 0.5 | i | -1.1
O=C(O)c1ccccc1C(=O)c1ccc(Sc2ccc(Cl)cc2)c([N+](=O)[O-])c1 | -0.733 | x | x | i | -0.9
COc1ccc(/C=C2\NC(=S)N(CC3CCCO3)C2=O)c(OC)c1 (stereo not given) | -1.32 | -9.8 | 2.2 | i | -4.2
O=C(NCCC1=CCCCC1)c1cnc2n(c1=O)CCS2 | -1.3 | -5.3 | 3.4 | i | 1.8
Cc1ccccc1NC(=S)N(Cc1ccccc1)Cc1cccnc1 | -0.271 | 85.8* | 2.0 | i | -5.2
CCOc1ccc2c(c1)C(C)=CC(C)(C)N2C(=O)Nc1ccccc1F | 0.473 | 68.3* | 2.1 | i | -7.7
CC(C)Cn1c(N)c(C(=O)COC(=O)c2cc(C3CC3)nc3ccccc23)c(=O)n(C)c1=O | -0.298 | 57.3* | 6.2 | i | 2.6
CC(C)(C)c1cccc(/C=N/O)c1O | -1.03 | 52.5* | 4.4 | i | -0.1
O=[N+]([O-])c1ccccc1S(=O)(=O)NCc1ccco1 | 0.14 | -1.5 | 1.8 | i | -4.5
Cc1ccc(NC(=O)c2ccccc2-c2ccc(C(F)(F)F)cc2)cc1S(=O)(=O)N1CCOCC1 | -0.207 | 93.3* | 2.1 | i | x
CCN(CC(=O)Nc1ccc2c(c1)OCCO2)CC(=O)Nc1cc(C)on1 | -1.38 | -4.3 | 2.3 | i | -2.3
OCc1cn(-c2ccccc2)nn1 | 0.447 | -7.4 | 1.8 | i | -1.7
COc1cc2c(cc1OC)-c1cc(Nc3ccc(N(C)C)cc3)nc(=O)n1CC2 | 0.512 | x | x | i | -0.6
Cc1ccc(NC(=O)N2CCCC2)cc1Cl | 0.785 | 94.7* | 1.6 | i | -0.2
CC(=O)Nc1nc(NC(=O)/C=C/c2ccccc2)n(-c2ccccc2)n1 | -1.28 | 95.0* | 3.0 | i | 1.3
O=C(NC(=O)c1cccc(F)c1)Nc1nc(-c2ccc(F)cc2)cc(C(F)(F)F)n1 | -0.813 | -7.8 | 1.3 | i | -2.2
CCCCNC(=O)CSc1nc2ccsc2c(=O)n1C1CCN(C(=O)OCC)CC1 | -0.41 | 87.4* | 3.8 | i | -5.6
COc1cccc(C2c3[nH]c4ccccc4c3CCN2Cc2cccn2-c2ncccn2)c1 (stereo not given) | -0.765 | 11.2 | 1.3 | i | -0.4
SMILES | Dynein cargo inh | L major viab | MT stabilize HCS | HSV replic up | bCat nuc transl
O=C(c1cnn2c(C(F)F)cc(-c3ccccc3)nc12)N1CCc2ccccc21 | -0.0549 | -7.1 | 5.4 | i | 2.4
COc1cc(/C=C2\C(=O)N(c3ccc(S(N)(=O)=O)cc3)N=C2C)ccc1OC(=O)c1ccco1 | -0.874 | -4.4 | 3.8 | i | -0.8
COc1cccc(C(=O)Nc2cccc(SC)c2)c1 | -0.557 | -0.8 | 2.1 | i | 0.1
COc1ccc(F)cc1C(=O)C1CCCN(Cc2cccn2-c2cccnc2)C1 (stereo not given) | 0.357 | 74.0* | 1.8 | i | -0.2
Cc1ccc(-c2n[nH]c(=S)n2C)cc1Cl | 0.442 | -2.5 | 3.1 | i | 5.6
CCC(=O)Nc1nc2ccccc2n1Cc1ccc(Cl)cc1 | 0.01 | 99.4* | 0.5 | i | 0.7
Cc1ccc2cc(CN(Cc3ccco3)C(=S)NCC3CCCO3)c(=O)[nH]c2c1C (stereo not given) | -0.951 | 4.3 | 5.7 | i | 0.3
CCN(CC)S(=O)(=O)c1cccc(C(=O)NC(Cc2c[nH]c3ccccc23)c2nnc3n2CCC3)c1 (stereo not given) | 1.66 | 63.1* | 5.9 | i | x
Nc1ncnc2nc(SCCC(=O)O)[nH]c12 | -0.192 | x | x | i | 1.9
Cc1cc(C(C)(C)C)ccc1OCCN1CCCC1 | 1.14 | 95.9* | 2.2 | i | x
Clc1ccc(C(c2nnnn2C2CCCCC2)N(Cc2cccnc2)Cc2ccco2)cc1 (stereo not given) | 0.49 | 99.9* | 1.2 | i | -1.0
O=C(NC(=S)Nc1ccc(CN2CCCCC2)cc1)c1cccc(OCc2ccccc2)c1 | -0.892 | 84.2* | 2.0 | i | 0.3
